The source of these data is ChEMBL document CHEMBL1641365, “Synthesis, in vitro and in vivo preliminary evaluation of anti-angiogenic properties of some pyrroloazaflavones” (Bioorg Med Chem, 2011).

Experiment [1] has as its system HUVEC. Kind of experiment: Growth inhibition of HUVEC cells after 20 hrs by MTT assay. It is filed as cell-based. As to conditions: Homo sapiens. The method in brief:
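Primary HUVECs, passages 2–4, were seeded at 2 × 10⁴ cells/cm². After 24 h they were exposed to a range of concentrations (10 to 10⁻⁵ µM). After 20 h, MTT (0.5 mg/mL) was read. IC50 is the concentration giving a 50% viability drop versus untreated cells; 10 µM was the top concentration. Values are means ± SD of at least three independent experiments.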
Background: Formazan colour is commonly taken as a measure of viable cells.

Experiment [2] concerns HUVEC. The experiment is described as follows: Inhibition of growth factor-induced angiogenesis in HUVEC cells assessed as inhibition of cell migration at 10^-2 uM after 4 hrs by fluorescence microscopy. It is filed as functional, cell-based. As to conditions: Homo sapiens.
The subject of experiment [3] is HUVEC. Kind of experiment: Antiangiogenic activity against FGF2-induced in HUVEC cells assessed as inhibition of morphological change at 10^-2 uM after 18 hrs by capillary-like formation assay. Type of experiment: functional, cell-based. Conditions: Homo sapiens.
For experiment [4], the system named is HUVEC. Kind of experiment: Antiangiogenic activity against FGF2-induced in HUVEC cells assessed as inhibition of capillary-like formation at 10^-2 uM after 18 hrs by Matrigel assay. It is filed as functional, cell-based. Conditions: Homo sapiens.
Experiment [5] has as its system Mus musculus. Kind of experiment: Antiangiogenic activity against FGF2-induced C57/BL6 mouse assessed as inhibition of angiogenesis at 0.01 uM, sc after 7 days by Matrigel plug assay. It is filed as functional, organism-based. The method in brief: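 Matrigel with heparin, with or without FGF-2 200 ng/plug plus test agent 0.01 µM, injected subcutaneously into the dorsal area of C57/BL6 mice. Animals were killed after 7 days. Plugs were removed and steeped overnight at 4 °C in 0.1% Brij-35 in PBS. Hemoglobin content of the plugs was measured.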

For experiment [6], the system named is HUVEC. The experiment is described as follows: Induction of apoptosis in HUVEC cells assessed as proapoptotic effect after 24 hrs by TUNEL assay. Type of experiment: functional, cell-based. Conditions: Homo sapiens.
The test system of experiment [7] is HUVEC. The experiment is described as follows: Antiangiogenic activity against FGF2-induced in HUVEC cells assessed as inhibition of capillary-like formation at 10^-4 uM after 18 hrs by Matrigel assay. Conditions: Homo sapiens. Type of experiment: functional, cell-based.
In experiment [8] the test system is HUVEC. Kind of experiment: Inhibition of growth factor-induced angiogenesis in HUVEC cells assessed as inhibition of cell migration at 10^-4 uM after 4 hrs by fluorescence microscopy. Type of experiment: functional, cell-based. Conditions: Homo sapiens.
Experiment [9] relates to HUVEC. Kind of experiment: Antiangiogenic activity against FGF2-induced HUVEC assessed as inhibition of cell proliferation at 10^-4 uM after 24 hrs. Type of experiment: functional, cell-based. As to conditions: Homo sapiens.
The subject of experiment [10] is HUVEC. Kind of experiment: Inhibition of growth factor-induced angiogenesis in HUVEC cells assessed as inhibition of in cell migration at 10^-5 uM after 4 hrs by fluorescence microscopy. Type of experiment: functional, cell-based. Conditions: Homo sapiens.
Experiment [11] has as its system HUVEC. The experiment is described as follows: Antiangiogenic activity against FGF2-induced in HUVEC cells assessed as inhibition of capillary-like formation at 10^-5 uM after 18 hrs by Matrigel assay. Type of experiment: functional, cell-based. As to conditions: Homo sapiens.
Experiment [12] concerns HUVEC. The experiment is described as follows: Antiangiogenic activity against FGF2-induced HUVEC assessed as inhibition of cell proliferation at 10^-5 uM after 24 hrs. As to conditions: Homo sapiens. Type of experiment: functional, cell-based.
Experiment [13] concerns HUVEC. Kind of experiment: Antiangiogenic activity against FGF2-induced in HUVEC cells assessed as inhibition of morphological change at 10^-3 uM after 18 hrs by capillary-like formation assay. Type of experiment: functional, cell-based. As to conditions: Homo sapiens.
In experiment [14] the test system is HUVEC. Kind of experiment: Inhibition of growth factor-induced angiogenesis in HUVEC cells assessed as inhibition of cell migration at 10^-3 uM after 4 hrs by fluorescence microscopy. It is filed as functional, cell-based. Conditions: Homo sapiens.
Experiment [15] relates to HUVEC. Kind of experiment: Antiangiogenic activity against FGF2-induced HUVEC assessed as inhibition of cell proliferation at 10^-3 uM after 24 hrs. It is filed as functional, cell-based. As to conditions: Homo sapiens.
The subject of experiment [16] is HUVEC. The experiment is described as follows: Antiangiogenic activity against FGF2-induced in HUVEC cells assessed as inhibition of capillary-like formation at 10^-3 uM after 18 hrs by Matrigel assay. Type of experiment: functional, cell-based. As to conditions: Homo sapiens.
For experiment [17], the system named is HUVEC. The experiment is described as follows: Antiangiogenic activity against FGF2-induced in HUVEC cells assessed as inhibition of morphological change at 10^-3 uM after 18 hrs by capillary-like formation assay. As to conditions: Homo sapiens.
In experiment [18] the test system is HUVEC. Kind of experiment: Antiangiogenic activity against FGF2-induced HUVEC assessed as inhibition of cell proliferation at 10^-2 uM after 24 hrs. Type of experiment: functional, cell-based. As to conditions: Homo sapiens.

SMILES strings stand for the structures. Calls of active or inactive are those of the source. The calls are words filed in the database; no cut-off is given here. Bounds are passed on as bounds.

As to `O=c1cc(-c2ccccc2)[nH]c2c1ccc1c2ccn1CC1CC1`, the IC50 (usually the concentration needed to halve the response being measured) in [1] stood at 4.2 µM. Moreover, in experiment [2], the inhibition result is “Active”. Besides, the result in experiment [3] was inactive. For the same compound, the outcome in [4], in experiment [5] and in experiment [6] was Active.

The compound `CCn1ccc2c3[nH]c(-c4ccccc4)cc(=O)c3ccc21` yielded an IC50 in [1] of 8.1 µM. Also, the inhibition result in experiment [2] was “Active”. The outcome in [3] was inactive. For the same compound, the result in experiment [4] and in experiment [6] was Active.

As for `Cc1cc2c(ccc3c(=O)cc(-c4ccccc4)[nH]c32)[nH]1`, in [1], the half-maximal inhibitory concentration (IC50) is greater than 10 µM.

As to `Oc1cc(-c2ccccc2)nc2c1ccc1[nH]ccc12`, the IC50 in [1] worked out at 0.043 µM. Besides, the outcome in [7], in [5], in [9] and in experiment [6] was Active. Moreover, the inhibition result in [8] is “Active”.

In experiment [1], `CC[C@]1(O)C[C@@H]2CN(CCc3c([nH]c4ccccc34)[C@@](C(=O)OC)(c3cc4c(cc3OC)N(C)[C@H]3[C@@](O)(C(=O)OC)[C@H](OC(C)=O)[C@]5(CC)C=CCN6CC[C@]43[C@@H]65)C2)C1` [VINBLASTINE] gave an IC50 of 0.049 µM. In experiment [10], the inhibition entry is “Active”. Further, the outcome in experiment [11] and in [12] was Active.

In the case of `CCOC(=O)CCn1ccc2c3[nH]c(-c4ccccc4)cc(=O)c3ccc21`, in [1], the IC50 is 5.7 µM. Also, in experiment [2], the inhibition result was “Active”. The result in [3], in experiment [4], in experiment [5] and in experiment [6] was Active.

In experiment [1], `Oc1cc(-c2cccs2)nc2c1ccc1[nH]ccc12` gave an IC50 greater than 10 µM.

In experiment [1], `O=[N+]([O-])c1cccc(-c2cc(O)c3ccc4[nH]ccc4c3n2)c1` displayed an IC50 of 0.45 µM. Also, the outcome in experiment [13], in [15], in [5], in [16], in experiment [6] and in [17] was Active. The inhibition entry in experiment [14] is “Active”.

`O=c1cc(-c2ccc[nH]2)[nH]c2c1ccc1[nH]ccc12` had an IC50 in experiment [1] greater than 10 µM.

As for `COc1cccc(-c2cc(O)c3ccc4[nH]ccc4c3n2)c1`, the IC50 in experiment [1] came out at 5.8 µM. Besides, the inhibition result in experiment [2] was “Active”. The result in [6] and in [18] was Active.
